Assay results reported in ChEMBL document CHEMBL4406856, “Structure based design, synthesis and in vitro antitumour activity of tiazofurin stereoisomers with nitrogen functions at the C-2' or C-3' positions” (Eur J Med Chem, 2019).
Active and inactive are the calls of the source. No cut-off for these calls is given here.

Experiments:
K562 [1] = assay: Induction of apoptosis in human K562 cells incubated for 24 hrs by annexin V FITC and propidium iodide staining based flow cytometry relative to control; assay type: functional; design: concentration or dose not given beside the values
K562 [2] = assay: Antiproliferative activity against human K562 cells assessed as reduction in cell growth incubated for 72 hrs by MTT assay; assay type: functional, cell-based; settings: K562, 72 h
Procedure, shortened: (§1)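 Colorimetric MTT assay on human tumour lines K562 (chronic myeloid leukemia), HL-60 (promyelocytic leukemia), Jurkat (T cell leukemia), Raji (Burkitt's lymphoma), HT-29 (colorectal adenocarcinoma), HeLa (cervix adenocarcinoma) and normal lung fibroblast MRC-5; cells exposed to compounds for 72 h.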

HL-60 [3] = assay: Antiproliferative activity against human HL60 cells assessed as reduction in cell growth incubated for 72 hrs by MTT assay; assay type: functional, cell-based; settings: HL-60, 72 h
Procedure, shortened: as §1, with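 “h. IC50 taken as concentration giving 50% growth inhibition versus untreated control.” for “h.”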

Jurkat [4] = assay: Antiproliferative activity against human Jurkat cells assessed as reduction in cell growth incubated for 72 hrs by MTT assay; assay type: functional, cell-based
Procedure, shortened: as §1, with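 “h. IC50 taken as concentration giving 50% growth inhibition versus untreated control.” for “h.”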

Raji [5] = assay: Antiproliferative activity against human Raji cells assessed as reduction in cell growth incubated for 72 hrs by MTT assay; assay type: functional, cell-based; procedure, shortened: as §1
HT-29 = assay: Antiproliferative activity against human HT-29 cells assessed as reduction in cell growth incubated for 72 hrs by MTT assay; assay type: functional, cell-based; settings: HT-29, 72 h
Procedure, shortened: as §1, with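 “h. IC50 taken as concentration giving 50% growth inhibition versus untreated control.” for “h.”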

HeLa [6] = assay: Antiproliferative activity against human HeLa cells assessed as reduction in cell growth incubated for 72 hrs by MTT assay; assay type: functional, cell-based
Procedure, shortened: as §1, with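 “h. IC50 taken as concentration giving 50% growth inhibition versus untreated control.” for “h.”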

MRC5 = assay: Cytotoxicity against human MRC5 cells assessed as reduction in cell viability incubated for 72 hrs by MTT assay; assay type: cell-based; settings: MRC5, 72 h; procedure, shortened: as §1
Jurkat [7] = assay: Potency index, ratio of tiazofurin IC50 to compound IC50 for cytotoxicity against human Jurkat cells incubated for 72 hrs by MTT assay; assay type: functional
Jurkat [8] = assay: Potency index, ratio of doxorubicin IC50 to compound IC50 for cytotoxicity against human Jurkat cells incubated for 72 hrs by MTT assay; assay type: functional
K562 [9] = assay: Cell cycle arrest in human K562 cells assessed as accumulation in G2/M phase incubated for 72 hrs by propidium iodide staining based flow cytometry (reference value: 15.45%); assay type: functional
Procedure, shortened: (§2)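 Exponentially growing K562 cells treated for 24 or 72 h, untreated cells as control; cells stained with propidium iodide and DNA content read by flow cytometry. Phase distribution (subG1, G0/G1, S, G2/M) taken from one-parameter histograms, subG1 scored as hypodiploid, apoptotic cells.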

K562 [10] = assay: Cell cycle arrest in human K562 cells assessed as accumulation in S phase incubated for 72 hrs by propidium iodide staining based flow cytometry (reference value: 36.05%); assay type: functional; procedure, shortened: as §2
K562 [11] = assay: Cell cycle arrest in human K562 cells assessed as accumulation in G0/G1 phase incubated for 72 hrs by propidium iodide staining based flow cytometry (reference value: 45.43%); assay type: functional; procedure, shortened: as §2
K562 [12] = assay: Cell cycle arrest in human K562 cells assessed as accumulation in SubG1 phase incubated for 72 hrs by propidium iodide staining based flow cytometry (reference value: 3.07%); assay type: functional; procedure, shortened: as §2
K562 [13] = assay: Induction of apoptosis in human K562 cells incubated for 72 hrs by annexin V FITC and propidium iodide staining based flow cytometry relative to control; assay type: functional; design: concentration or dose not given beside the values
Procedure, shortened: (§3)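 K562 cells treated for 72 h, stained with Annexin V-FITC/propidium iodide and analysed by flow cytometry. Apoptotic, necrotic and live fractions scored as percent of gated cells; specific apoptosis and specific necrosis calculated from these counts.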

K562 [14] = assay: Induction of necrosis in human K562 cells incubated for 72 hrs by annexin V FITC and propidium iodide staining based flow cytometry relative to control; assay type: functional; design: concentration or dose not given beside the values; procedure, shortened: as §3
K562 [15] = assay: Induction of apoptosis in human K562 cells assessed as Bcl2 level incubated for 72 hrs by Western blot analysis (reference value: 100%); assay type: functional
Procedure, shortened: (§4)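 K562 cells treated for 72 h; Bcl-2, BAX, caspase 3 precursor (32 kDa), caspase 3 active subunit (18 kDa) and PARP (112 and 85 kDa) measured by Western blot and expressed as % of untreated control.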

K562 [16] = assay: Induction of apoptosis in human K562 cells assessed as Bax level incubated for 72 hrs by Western blot analysis (reference value: 100%); assay type: functional; procedure, shortened: as §4
K562 [17] = assay: Induction of apoptosis in human K562 cells assessed as 32 kDa Caspase 3 precursor level incubated for 72 hrs by Western blot analysis (reference value: 100%); assay type: functional; procedure, shortened: as §4
K562 [18] = assay: Induction of apoptosis in human K562 cells assessed as 18 kDa Caspase 3 active subunit level incubated for 72 hrs by Western blot analysis (reference value: 100%); assay type: functional; procedure, shortened: as §4
K562 [19] = assay: Induction of apoptosis in human K562 cells assessed as 112 kDa PARP level incubated for 72 hrs by Western blot analysis (reference value: 100%); assay type: functional; procedure, shortened: as §4
K562 [20] = assay: Induction of apoptosis in human K562 cells assessed as 85 kDa PARP level incubated for 72 hrs by Western blot analysis (reference value: 100%); assay type: functional; procedure, shortened: as §4
K562 [21] = assay: Induction of apoptosis in human K562 cells assessed as reduction in cell membrane integrity at cytotoxic IC50 incubated for 72 hrs by acridine orange and ethidium bromide double staining based fluorescence microscopy; assay type: functional
K562 [22] = assay: Genotoxicity in human K562 cells assessed as increase in DNA damage at cytotoxic IC50 incubated for 72 hrs by comet assay; assay type: toxicity, cell-based; settings: k562, 72 h
Procedure, shortened: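 Modified alkaline comet assay: cells set in agarose on slides, electrophoresed horizontally, stained with ethidium bromide and imaged by fluorescence microscopy. 50 comets scored per sample; mean tail moment used as the DNA-damage measure.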

K562 [23] = assay: Induction of necrosis in human K562 cells incubated for 24 hrs by annexin V FITC and propidium iodide staining based flow cytometry relative to control; assay type: functional; design: concentration or dose not given beside the values
Raji [24] = assay: Potency index, ratio of tiazofurin IC50 to compound IC50 for cytotoxicity against human Raji cells incubated for 72 hrs by MTT assay; assay type: functional
Raji [25] = assay: Potency index, ratio of doxorubicin IC50 to compound IC50 for cytotoxicity against human Raji cells incubated for 72 hrs by MTT assay; assay type: functional
K562 [26] = assay: Cell cycle arrest in human K562 cells assessed as accumulation in G2/M phase incubated for 24 hrs by propidium iodide staining based flow cytometry (reference value: 14.29%); assay type: functional; procedure, shortened: as §2
K562 [27] = assay: Cell cycle arrest in human K562 cells assessed as accumulation in S phase incubated for 24 hrs by propidium iodide staining based flow cytometry (reference value: 48.38%); assay type: functional; procedure, shortened: as §2
K562 [28] = assay: Cell cycle arrest in human K562 cells assessed as accumulation in G0/G1 phase incubated for 24 hrs by propidium iodide staining based flow cytometry (reference value: 36.28%); assay type: functional; procedure, shortened: as §2
K562 [29] = assay: Cell cycle arrest in human K562 cells assessed as accumulation in sub-G1 phase incubated for 24 hrs by propidium iodide staining based flow cytometry (reference value: 1.05%); assay type: functional; procedure, shortened: as §2
K562 [30] = assay: Cell cycle arrest in human K562 cells assessed as decrease in cell accumulation at G2/M phase incubated for 72 hrs by propidium iodide staining based flow cytometry relative to tiazofurin; assay type: functional; procedure, shortened: as §2
K562 [31] = assay: Potency index, ratio of tiazofurin IC50 to compound IC50 for cytotoxicity against human K562 cells incubated for 72 hrs by MTT assay; assay type: functional
HeLa [32] = assay: Potency index, ratio of tiazofurin IC50 to compound IC50 for cytotoxicity against human HeLa cells incubated for 72 hrs by MTT assay; assay type: functional
K562 [33] = assay: Potency index, ratio of doxorubicin IC50 to compound IC50 for cytotoxicity against human K562 cells incubated for 72 hrs by MTT assay; assay type: functional
HL-60 [34] = assay: Potency index, ratio of tiazofurin IC50 to compound IC50 for cytotoxicity against human HL60 cells incubated for 72 hrs by MTT assay; assay type: functional
HL-60 [35] = assay: Potency index, ratio of doxorubicin IC50 to compound IC50 for cytotoxicity against human HL60 cells incubated for 72 hrs by MTT assay; assay type: functional
K562 [36] = assay: Induction of apoptosis in human K562 cells incubated for 72 hrs by annexin V FITC and propidium iodide staining based flow cytometry relative to tiazofurin; assay type: functional; procedure, shortened: as §3

| SMILES | Activity (K562 [1]) | IC50 (K562 [2]) | Activity (K562 [9]) | Activity (K562 [10]) | Activity (K562 [11]) | Activity (K562 [12]) | Activity (K562 [13]) | Activity (K562 [14]) | Activity (K562 [15]) | Activity (K562 [16]) | Activity (K562 [17]) | Activity (K562 [18]) | Activity (K562 [19]) | Activity (K562 [20]) | Activity (K562 [23]) | Activity (K562 [26]) | Activity (K562 [27]) | Activity (K562 [28]) | Activity (K562 [29]) | fold change (FC) (K562 [30]) | further results |
| --- | --- | --- | --- | --- | --- | --- | --- | --- | --- | --- | --- | --- | --- | --- | --- | --- | --- | --- | --- | --- | --- |
| CC(=O)N[C@@H]1[C@@H](O)[C@H](c2nc(C(N)=O)cs2)O[C@@H]1CO | 27.17% | 340 nM | 13.22% | 41.58% | 43.3% | 1.9% | 10.14% | 14.11% | 274.16% | 126.68% | 432.96% | 87.05% | 336.99% | 364.31% | 8.55% | 4.47% | 49.42% | 36.27% | 9.84% | 2 - 2.4 | IC50 (HL-60 [3]): 3770 nM; IC50 (Jurkat [4]): 7.2 nM; IC50 (Raji [5]): 3.9 nM; IC50 (HT-29): 260 nM; IC50 (HeLa [6]): > 100000 nM; IC50 (MRC5): 42400 nM; Ratio IC50 (Jurkat [7]): 5; Ratio IC50 (Jurkat [8]): 4; Activity (K562 [21]): Active; Activity (K562 [22]): Toxic; Ratio IC50 (Raji [24]): 1353 - 1354; Ratio IC50 (Raji [25]): 764 |
| [N-]=[N+]=N[C@H]1[C@H](O)[C@@H](CO)O[C@H]1c1nc(C(N)=O)cs1 | 12.47% | 6280 nM | 13.6% | 35.15% | 37.65% | 13.59% | 12.86% | 6.24% | 35.23% | 186.25% | 3222.35% | 156.25% | 355.91% | 169.74% | 1.26% | 20.75% | 47.46% | 29.73% | 2.32% | 2 - 2.4 | IC50 (HL-60 [3]): 7550 nM; IC50 (Jurkat [4]): > 100000 nM; IC50 (Raji [5]): 40500 nM; IC50 (HT-29): 2480 nM; IC50 (HeLa [6]): 29900 nM; IC50 (MRC5): > 100000 nM |
| NC(=O)c1csc([C@@H]2O[C@H](CO)[C@H](O)[C@H]2O)n1 | 11.28% | – | 11.6% | 32.94% | 41.86% | 13.6% | 16.69% | 21.08% | 436.51% | 180.18% | 4433.8% | 230.09% | 665.4% | 552.68% | 5.36% | 8.45% | 51% | 38.15% | 2.39% | 2 - 2.4 | Ratio IC50 (K562 [31]): 2 - 48; Ratio IC50 (HeLa [32]): 2 - 48; Ratio IC50 (K562 [33]): 2; Activity (K562 [21]): Active; Activity (K562 [22]): Toxic; Ratio IC50 (HL-60 [34]): 2 - 48; Ratio IC50 (HL-60 [35]): 7; Ratio IC50 (Raji [24]): 2 - 48 |
| NC(=O)c1csc([C@@H]2O[C@H](CO)[C@@H](O)[C@@H]2N)n1 | 7.07% | 1970 nM | 10.79% | 34.2% | 37.94% | 17.08% | 23.39% | 9.82% | 414.66% | 193% | 1144.41% | 153.73% | 387.73% | 570.91% | 9.58% | 9.11% | 52.43% | 36.67% | 2.58% | 2 - 2.4 | IC50 (HL-60 [3]): 1020 nM; IC50 (Jurkat [4]): 40 nM; IC50 (Raji [5]): 1030 nM; IC50 (HT-29): 23400 nM; IC50 (HeLa [6]): 1030 nM; IC50 (MRC5): > 100000 nM; fold change (FC) (K562 [36]): 2 |
